This is a sample that favours compounds with a hit; in the whole collection about 29% have one here.
CYP2C9 inhib: blockers of cytochrome P450 2C9 activity – biochemical, luminescence, ADME assay, primary screen; P11712; CYP2C9 Supersomes, luciferin-H conversion; inhibition, % at 5 µM; actives 20% (n = 96,000); AID 777, 2007;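 active = blocking of liver enzyme CYP2C9 beyond about 50% at 5 µM, limit read from the data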
Ecoli WT expand: growth inhibitors of wild-type E. coli, primary screen, strain BW25113, expanded library, OD600; OD600 absorbance; growth inhibition, % at 100 µM; actives 0.15% (n = 98,000);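 active = growth inhibition above about 50% at one test dose, limit read from the data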;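 also: growth measured after 20 h incubation at 37 °C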
CYP2C19 act: human CYP2C19 activators, primary screen, biochemical, luminescence. recombinant CYP2C19, luciferin-H EGE luminescence; hits give high values; 0 = fully inhibited enzyme, 1 = untreated enzyme. activation factor at 5 µM. 96,000 tested, under 10 active. AID 1025, 2008;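 active = activation factor of at least 2 at 5 µM in the primary screen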;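 also: 0 = wells with 2.5 mM tranylcypromine and 1 = vehicle-only wells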
Target sequence (P33261 whole entry, looked up): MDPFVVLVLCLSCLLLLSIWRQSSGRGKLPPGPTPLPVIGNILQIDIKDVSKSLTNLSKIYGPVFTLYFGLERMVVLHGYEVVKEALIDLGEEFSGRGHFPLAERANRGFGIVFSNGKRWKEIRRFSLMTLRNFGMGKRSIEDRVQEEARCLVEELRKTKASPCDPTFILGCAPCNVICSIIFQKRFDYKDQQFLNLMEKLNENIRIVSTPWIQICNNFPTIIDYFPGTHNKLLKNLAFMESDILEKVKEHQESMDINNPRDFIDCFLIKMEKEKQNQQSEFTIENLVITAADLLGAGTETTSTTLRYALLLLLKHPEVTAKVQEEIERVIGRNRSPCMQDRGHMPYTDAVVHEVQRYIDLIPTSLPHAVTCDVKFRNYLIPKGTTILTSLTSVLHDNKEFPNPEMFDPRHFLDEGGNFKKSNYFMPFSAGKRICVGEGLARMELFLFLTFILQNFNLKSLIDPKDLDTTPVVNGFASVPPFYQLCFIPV
CYP2C9 act: human CYP2C9 activators, primary screen, biochemical, luminescence; Cytochrome P450 2C9 (Homo sapiens), P11712; recombinant CYP2C9, luciferin-H conversion; hits give high values; factor 1 = untreated enzyme, 0 = blocked; activation factor at 5 µM; actives 1.4% (n = 96,000); AID 1024, 2008;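 active = activation factor of 2 or more for CYP2C9 at a 5 µM dose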;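 also: 0 = sulfaphenazole-blocked wells and 1 = vehicle-only wells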
CYP2C19 inh: blockers of cytochrome P450 2C19 activity – biochemical, luminescence, ADME assay, primary screen; CYP2C19 Supersomes, luciferin-H EGE luminescence, 30 min; inhibition, % at 5 µM; actives 21% (n = 96,000); AID 778, 2007;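 active = CYP2C19 inhibition above a set limit at 5 µM in the primary screen, cut at about 50% in these data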;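 also: plate controls were negative control wells for no effect and 2.5 mM tranylcypromine positive control for full effect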
Ecoli tolC: growth inhibitors of E. coli tolC mutant, primary screen, strain BW25113 ΔtolC::kan, 384-well; OD615; growth inhibition, % at 10 µM (by protocol); actives 2.2% (n = 65,000); AID 573, 2007;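 active = growth inhibition at or above a cutoff equal to the mean over every tested compound plus 3 SD, cut at about 60% in these data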;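 also: growth measured after 20 h incubation at 37 °C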
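test system = E. coli BW25113 ΔtolC::kan bacteria | medium = LB with kanamycin 50 µg/mL | signal = OD at 615 nm | schedule = 37 °C, 20 h exposure | evaluation = % inhibition of E. coli growth | compound dosing = one dose of 10 µM final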
An asterisk follows results filed as active; . = not tested or not shown.

SMILES	CYP2C9 inhib	Ecoli WT expand	CYP2C19 act	CYP2C9 act	CYP2C19 inh	Ecoli tolC
COc1cccc(C(=O)NCc2ccc(-c3nc4ccccc4s3)cc2)c1	82*	-3	0.6	0.2	39	.
c1ccc2c(c1)oc1c(Nc3ccc(CN4CCOCC4)cc3)ncnc12	17	5	0.4	0.8	60*	20
c1ccc(Cn2c(NCc3ccco3)nc3ccccc32)cc1	81*	3	0.2	0.2	83*	28
Cc1ccccc1CN(c1ccc(C(=O)N2CCc3ccccc3C2)cc1)S(C)(=O)=O	63*	-4	0.5	0.4	55*	.
CC1CCCC/C1=N/Nc1ccc([N+](=O)[O-])cc1[N+](=O)[O-] (stereo unspecified)	20	1	0.7	0.8	26	.
Cc1ccc(Cn2ncc3c(N4CCN(c5ccccc5C)CC4)ncnc32)cc1	74*	-23	0.4	0.3	60*	27
Nc1c(C(=O)NCc2ccc3c(c2)OCO3)c2nc3ccccc3nc2n1CCCN1CCOCC1	44	0	0.3	0.6	69*	95*
O=C(c1ccc(F)cc1)N1C2CCC1CC(O)(c1ccc(F)cc1)C2 (stereo unspecified)	-4	1	0.9	1	13	.
Cc1sc2ncnc(SCC#N)c2c1C	-27	-7	1	1.3	2	12
O=C(COC(=O)c1cccnc1Cl)c1ccccc1	-1	-3	0.7	1	27	.
Cc1cc(C)c2c(-n3cccc3)nn(CC#N)c2n1	6	9	0.8	0.9	20	.
CCOc1ccc(C2c3c(oc4ccccc4c3=O)C(=O)N2c2ccccn2)cc1OC (stereo unspecified)	.	.	.	.	.	-2
O=C(Nc1ccccc1)C1CCN(C(=O)c2ccccc2)CC1	35	-4	0.8	0.6	23	.
COCC(C)n1c(SCC(=O)N2CCCCC2)nc2ccccc2c1=O (stereo unspecified)	54*	1	0.5	0.5	46	1
CN(Cc1ccccc1)S(=O)(=O)c1cccc2cccnc12	-203	5	0.2	3*	80*	.
O=C1c2ccccc2C(=O)N1OCc1ccc(Cl)cc1	-13	1	0.4	1.1	64*	.
Cc1cc(=S)[nH]c2c(C)cccc12	-67	12	0.8	1.7	18	.
CSc1ccc(CNc2ccc(C)cc2)cc1	13	5	0.1	0.9	87*	.
COc1ccc(OCCc2nnc(N)s2)cc1	-10	0	1	1.1	0	.
CC(C)CCNC(=O)CN(C(=O)CCC(=O)Nc1ccccn1)c1ccc2c(c1)OCO2	58*	-3	0.5	0.4	46	-22
COc1ccc(C(NC(C)=O)c2ccc3cccnc3c2O)c(OC)c1 (stereo unspecified)	41	.	0.4	0.6	58*	-3
O=C(NCC1CCCO1)c1ccc2c(c1)OCO2 (stereo unspecified)	5	13	0.7	0.9	26	-7
CCC1CCCCN1C(=O)CSc1nnc(-c2ccc(Cl)cc2)o1 (stereo unspecified)	33	-2	0.2	0.7	82*	7
O=C1N2CCSC2=NC1(Nc1nccs1)C(F)(F)F (stereo unspecified)	-7	-1	1.1	1.1	-7	-7
Cc1ccccc1NS(=O)(=O)c1cc(C(=O)Nc2ccccc2-c2ccccc2)ccc1Cl	84*	-10	0.6	0.2	36	.
CCOc1ccccc1OCCOc1ccccc1CC	2	3	0.7	1	30	.
CCCOC(=O)c1ccc(Oc2c(-c3ccc(O)cc3O)n[nH]c2C)cc1	98*	15	0.1	0	87*	100*
CCN(Cc1ccccc1)S(=O)(=O)c1ccc(S(=O)(=O)N(Cc2cccc(OC)c2)CC2CCCO2)cc1 (stereo unspecified)	55*	-22	0.8	0.5	15	.
CCCCn1c(-c2csc3c2CCC(C)C3)n[nH]c1=S (stereo unspecified)	47	17	0.7	0.5	26	.

From PubChem BioAssay
